The source of these data is article PMC3665732 (Chemical biology & drug design, 2013).

In assay [1] the test system is Albino Swiss mice. Briefly: Forced swim test. In kind it is in vivo. Conditions: 30 min before the test; for antidepressant effect in the forced swim test (in words): mice, ip. The method, boiled down: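 Male Albino Swiss mice (24-28 g), kept at 20 ± 1°C with free food and water and used once. Test compound was injected 30 min before the session. Each mouse swam 6 min in a glass cylinder (25 cm high, 10 cm diameter) holding 6 cm of water at 23-25°C. An observer timed immobility (floating, small head-keeping movements) over the last 4 min, after 2 min habituation. Mean ± SEM; Dunnett's test vs vehicle.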

In assay [2] the test system is Albino Swiss mice. In words: Locomotor activity test. In kind it is in vivo. The following applies: 8 20 mg/kg, 10 5 mg/kg, 12 10 mg/kg; ip 30 min before the test; first 6 minutes; vehicle 554 ± 46.

On to `CCCCCCCCCCCN1CCN(c2ccc3cc([N+](=O)[O-])ccc3n2)CC1` [Compound 11, 2-(4-Undecyl-piperazin-1-yl)-6-nitroquinoline], for which the “antidepressant effect in the forced swim test (in words)” value (shortened to “antidepressant effect”) in assay [1] is reported as “ineffective”.
With `CCCCCCCCN1CCN(c2ccc3cc([N+](=O)[O-])ccc3n2)CC1` [Compound 8, 2-(4-Octyl-piperazin-1-yl)-6-nitroquinoline], in assay [1] (20 mg/kg ip), the “reduction in mice immobility time” value is given as 15%. For the same compound, in assay [1], the “antidepressant effect” value was “moderate antidepressant activity”. Moreover, the “Locomotor activity 6 minutes (number of light beam crossings ± S.E.M.)” value (“Locomotor activity 6 minutes” for short) in assay [2] is reported as 453 ± 41.
On to `CCCCCCCCCCCCN1CCN(c2ccc3cc([N+](=O)[O-])ccc3n2)CC1` [Compound 12, 2-(4-Dodecyl-piperazin-1-yl)-6-nitroquinoline], for which the “reduction in mice immobility time” value is reported as 10% in assay [1] (5 mg/kg ip) and 8% in assay [1] (10 mg/kg ip). In assay [1], the “antidepressant effect” value is “moderate antidepressant activity”. In addition, in assay [2], the “Locomotor activity 6 minutes” value is 628 ± 55.
Regarding `CCCCCCCCCN1CCN(c2ccc3cc([N+](=O)[O-])ccc3n2)CC1` [Compound 9, 2-(4-Nonyl-piperazin-1-yl)-6-nitroquinoline], the “antidepressant effect” value in assay [1] is reported as “ineffective”.
`CCCCCCCCCCN1CCN(c2ccc3cc([N+](=O)[O-])ccc3n2)CC1` [Compound 10, 2-(4-Decylo-piperazin-1-yl)-6-nitroquinoline]: the “reduction in mice immobility time” value in assay [1] (5 mg/kg ip) was 12%. In addition, in assay [1], the “antidepressant effect” value is “moderate antidepressant activity”. The “Locomotor activity 6 minutes” value in assay [2] was determined as 239 ± 41.
